Source: ChEMBL document CHEMBL4342471, “Discovery of Thieno[2,3-d]pyrimidine-Based Hydroxamic Acid Derivatives as Bromodomain-Containing Protein 4/Histone Deacetylase Dual Inhibitors Induce Autophagic Cell Death in Colorectal Carcinoma Cells” (J Med Chem, 2020)
Active and inactive are the calls of the source. No cut-off for these calls is given here.

What was measured:
Histone deacetylase 5 = Histone deacetylase 5 (Homo sapiens, UniProt Q9UQL6); test: Inhibition of HDAC5 (unknown origin) using biotinylated histone H3 KAc peptide (1 to 21 residues) as substrate by HTRF assay
Sequence of Histone deacetylase 5 (Q9UQL6 whole entry, the tested form may be a part): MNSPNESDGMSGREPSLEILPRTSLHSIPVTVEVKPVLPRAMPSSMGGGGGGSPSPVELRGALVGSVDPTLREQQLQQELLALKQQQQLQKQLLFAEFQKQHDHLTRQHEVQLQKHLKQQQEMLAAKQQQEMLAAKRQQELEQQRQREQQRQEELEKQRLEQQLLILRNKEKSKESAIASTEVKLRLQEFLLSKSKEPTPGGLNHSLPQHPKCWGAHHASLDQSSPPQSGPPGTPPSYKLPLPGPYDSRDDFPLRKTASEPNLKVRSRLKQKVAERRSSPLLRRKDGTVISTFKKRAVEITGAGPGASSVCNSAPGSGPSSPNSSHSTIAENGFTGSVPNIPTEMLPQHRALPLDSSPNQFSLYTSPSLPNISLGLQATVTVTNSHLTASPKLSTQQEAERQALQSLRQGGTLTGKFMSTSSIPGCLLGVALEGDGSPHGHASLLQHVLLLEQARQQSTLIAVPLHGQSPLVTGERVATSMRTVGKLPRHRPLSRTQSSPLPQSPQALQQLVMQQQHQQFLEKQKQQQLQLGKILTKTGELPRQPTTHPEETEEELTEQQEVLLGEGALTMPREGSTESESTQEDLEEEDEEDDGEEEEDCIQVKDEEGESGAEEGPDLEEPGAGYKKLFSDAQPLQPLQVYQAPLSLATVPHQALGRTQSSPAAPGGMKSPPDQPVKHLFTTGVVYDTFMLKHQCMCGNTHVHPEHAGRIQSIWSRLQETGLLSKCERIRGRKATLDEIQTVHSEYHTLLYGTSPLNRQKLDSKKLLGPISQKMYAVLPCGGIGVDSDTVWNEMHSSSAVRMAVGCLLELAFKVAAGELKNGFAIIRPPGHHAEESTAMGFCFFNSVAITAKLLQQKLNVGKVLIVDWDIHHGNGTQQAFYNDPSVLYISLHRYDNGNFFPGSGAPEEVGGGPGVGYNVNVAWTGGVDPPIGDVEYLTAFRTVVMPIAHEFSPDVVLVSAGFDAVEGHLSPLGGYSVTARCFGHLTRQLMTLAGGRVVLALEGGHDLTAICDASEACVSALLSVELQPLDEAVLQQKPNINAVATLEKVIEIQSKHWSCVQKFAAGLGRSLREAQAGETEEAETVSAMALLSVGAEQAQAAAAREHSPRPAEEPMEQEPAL

HCT-116 [1] = test: Induction of cell cycle arrest in human HCT116 cells assessed as cell accumulation at sub-G1 phase at 0.2 to 0.5 uM by flow cytometry; type: functional, cell-based
Procedure, shortened: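 HCT-116 cells treated at 0.2 or 0.5 μM were analysed for cell cycle by flow cytometry, with the sub-G1 population scored.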

Homo sapiens [2] = species: Homo sapiens; test: Inhibition of BRD4/HDAC in human HCT116 cells assessed as inhibition of IL6-JAK-STAT3 signaling pathway by measuring decrease in LIFR expression at 0.5 uM after 24 hrs by Western blot analysis; type: cell-based
Procedure, shortened: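 HCT-116 cells treated 24 h with 0.5 µM, 5.0 µM or 10 µM test agent depending on compound; OSMR, LIFR and downstream pathway proteins detected by western blot.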

HCT-116 [3] = test: Effect on histone H3 expression level in human HCT116 cells at 0.2 to 0.5 uM measured after 24 hrs by Western blot analysis; type: functional, cell-based
Homo sapiens [4] = species: Homo sapiens; test: Inhibition of BRD4/HDAC in human HCT116 cells assessed as increase in CTF1 mRNA level at 0.5 uM after 24 hrs by RT-PCR analysis; type: cell-based
Procedure, shortened: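 HCT-116 cells incubated 24 h with test agent (0.5 µM, 2.0 µM or 10 µM depending on compound); IL6, OSM, LIF and CTF1 mRNA levels then quantified.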

[5] = biological target: T1, Protein deacetylase HDAC6 (Homo sapiens, UniProt Q9UBN7); test: Inhibition of HDAC6 (unknown origin) using biotinylated histone H3 KAc peptide (1 to 21 residues) as substrate by HTRF assay
T1 sequence (Q9UBN7 whole entry): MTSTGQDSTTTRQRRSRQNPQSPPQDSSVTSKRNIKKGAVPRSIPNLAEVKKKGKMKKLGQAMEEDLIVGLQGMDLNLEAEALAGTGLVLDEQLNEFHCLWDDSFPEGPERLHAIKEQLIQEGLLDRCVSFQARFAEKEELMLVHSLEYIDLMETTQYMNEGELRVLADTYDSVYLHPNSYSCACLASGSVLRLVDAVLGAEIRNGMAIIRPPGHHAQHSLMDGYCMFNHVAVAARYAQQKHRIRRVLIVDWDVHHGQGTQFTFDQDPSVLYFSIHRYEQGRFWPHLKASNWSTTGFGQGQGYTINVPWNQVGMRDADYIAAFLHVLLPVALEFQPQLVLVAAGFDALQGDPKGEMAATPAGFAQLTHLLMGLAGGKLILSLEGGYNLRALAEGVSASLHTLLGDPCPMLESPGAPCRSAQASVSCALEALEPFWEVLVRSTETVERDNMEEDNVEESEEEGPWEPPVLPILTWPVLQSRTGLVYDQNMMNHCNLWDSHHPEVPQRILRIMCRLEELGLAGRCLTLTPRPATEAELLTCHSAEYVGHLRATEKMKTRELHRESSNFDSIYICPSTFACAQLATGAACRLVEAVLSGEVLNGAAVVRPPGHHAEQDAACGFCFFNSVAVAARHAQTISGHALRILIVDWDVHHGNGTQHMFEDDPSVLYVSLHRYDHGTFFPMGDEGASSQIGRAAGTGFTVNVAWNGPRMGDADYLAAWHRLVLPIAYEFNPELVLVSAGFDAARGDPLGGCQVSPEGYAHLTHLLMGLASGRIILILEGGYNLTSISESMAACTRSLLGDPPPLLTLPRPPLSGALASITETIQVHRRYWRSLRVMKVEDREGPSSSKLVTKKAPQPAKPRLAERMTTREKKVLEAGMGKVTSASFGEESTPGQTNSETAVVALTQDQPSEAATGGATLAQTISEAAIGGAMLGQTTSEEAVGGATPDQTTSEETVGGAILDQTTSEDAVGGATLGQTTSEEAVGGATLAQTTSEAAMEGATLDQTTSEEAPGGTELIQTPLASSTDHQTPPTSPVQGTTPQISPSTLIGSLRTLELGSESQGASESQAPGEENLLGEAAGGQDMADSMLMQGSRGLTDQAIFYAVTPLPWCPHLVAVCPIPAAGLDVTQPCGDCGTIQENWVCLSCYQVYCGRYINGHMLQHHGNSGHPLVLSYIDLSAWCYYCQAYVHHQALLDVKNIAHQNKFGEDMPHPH

[6] = biological target: Bromodomain-containing protein 2 (Homo sapiens, UniProt P25440); test: Inhibition of human recombinant His-tagged BRD2 BD2 domain expressed in Escherichia coli BL21(DE3)-R3-pRARE2 cells by AlphaScreen assay
Sequence of Bromodomain-containing protein 2 (P25440 whole entry, the tested form may be a part): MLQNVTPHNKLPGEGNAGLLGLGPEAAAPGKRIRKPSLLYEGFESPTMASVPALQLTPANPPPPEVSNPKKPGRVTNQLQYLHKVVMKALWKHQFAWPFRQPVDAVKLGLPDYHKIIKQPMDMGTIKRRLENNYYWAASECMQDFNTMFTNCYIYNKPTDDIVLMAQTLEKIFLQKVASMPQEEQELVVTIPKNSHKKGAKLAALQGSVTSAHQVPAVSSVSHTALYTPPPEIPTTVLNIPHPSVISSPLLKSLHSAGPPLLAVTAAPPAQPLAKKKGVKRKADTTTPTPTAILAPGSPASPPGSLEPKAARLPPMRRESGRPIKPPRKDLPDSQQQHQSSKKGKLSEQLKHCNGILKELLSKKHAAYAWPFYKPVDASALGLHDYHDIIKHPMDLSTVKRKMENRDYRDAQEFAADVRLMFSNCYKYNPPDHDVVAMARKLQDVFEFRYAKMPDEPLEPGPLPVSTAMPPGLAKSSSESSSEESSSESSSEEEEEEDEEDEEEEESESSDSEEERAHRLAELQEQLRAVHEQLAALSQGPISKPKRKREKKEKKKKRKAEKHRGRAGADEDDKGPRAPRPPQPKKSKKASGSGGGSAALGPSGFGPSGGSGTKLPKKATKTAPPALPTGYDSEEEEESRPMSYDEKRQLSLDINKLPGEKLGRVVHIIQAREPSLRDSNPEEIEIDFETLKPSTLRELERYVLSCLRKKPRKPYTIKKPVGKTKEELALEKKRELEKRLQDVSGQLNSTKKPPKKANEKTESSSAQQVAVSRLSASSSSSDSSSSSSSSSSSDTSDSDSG

HCT-116 [7] = test: Induction of apoptosis in human HCT116 cells assessed as early apoptotic cells at 0.5 uM by Annexin-V FITC/propidium iodide staining-based flow cytometry (reference value: 2.8 %); type: functional
Histone deacetylase 2 = Histone deacetylase 2 (Homo sapiens, UniProt Q92769)
Sequence of Histone deacetylase 2 (Q92769 whole entry): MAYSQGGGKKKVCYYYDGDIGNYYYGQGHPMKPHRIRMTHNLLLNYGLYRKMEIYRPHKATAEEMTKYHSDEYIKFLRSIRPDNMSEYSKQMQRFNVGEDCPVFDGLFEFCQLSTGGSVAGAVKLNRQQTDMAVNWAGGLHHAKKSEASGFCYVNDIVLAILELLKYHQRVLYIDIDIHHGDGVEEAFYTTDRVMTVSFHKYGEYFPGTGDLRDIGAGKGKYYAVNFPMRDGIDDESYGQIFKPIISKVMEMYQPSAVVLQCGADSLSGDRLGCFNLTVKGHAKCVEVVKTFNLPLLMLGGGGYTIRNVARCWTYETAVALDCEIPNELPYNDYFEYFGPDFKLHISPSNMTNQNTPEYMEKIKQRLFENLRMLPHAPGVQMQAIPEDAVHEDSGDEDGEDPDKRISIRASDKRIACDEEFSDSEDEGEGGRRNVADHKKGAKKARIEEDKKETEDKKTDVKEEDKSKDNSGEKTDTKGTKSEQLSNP

HCT-116 [8] = test: Induction of apoptosis in human HCT116 cells assessed as late apoptotic cells at 0.5 uM by Annexin-V FITC/propidium iodide staining-based flow cytometry (reference value: 3.51 %); type: functional
[9] = AUC (0 to infinity) in Sprague-Dawley rat at 30 mg/kg, iv administered as bolus dose measured up to 1440 mins by UPLC-QTOF/MS analysis; type: ADME, organism-based; design: dose 30 mg/kg, route intravenous, time infinity; conditions: in vivo
HCT-116 [10] = test: Inhibition of colony formation in human HCT116 cells at 0.2 to 0.5 uM incubated for 24 hrs; type: functional, cell-based
Procedure, shortened: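 HCT-116 colony formation assessed after treatment at 0.2 or 0.5 µM.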

[11] = Toxicity in BALB/cAnNCrl mouse xenografted with human HCT116 cells assessed as effect on liver morphological changes at 15 to 30 mg/kg, po administered on day 1 to day 19 measured on day 19 by hematoxylin and eosin staining based assay; type: organism-based; conditions: in vivo
Procedure, shortened: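 HCT-116 xenograft mice dosed orally at 15 or 30 mg/kg for 19 days, saline as vehicle control; body weights tracked, and main organs sectioned and H&E-stained at study end.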

[12] = biological target: T2, Bromodomain-containing protein 4 (Homo sapiens, UniProt O60885); test: Inhibition of human recombinant His-tagged BRD4 BD2 domain using H-SGRGK(Ac)GGK(Ac)GLGK-(Ac)GGAK(Ac)RHRK(Biotin)-OH as substrate preincubated with enzyme for 30 mins followed by substrate addition measured after 30 mins by AlphaScreen assay
[13] = biological target: T2, Bromodomain-containing protein 4; test: Inhibition of BRD4 in human HCT116 cells assessed as induction of autophagy by measuring p62 degradation at 0.5 uM measured after 24 hrs by Western blot analysis; type: cell-based
Mus musculus = test: Increase in LIFR expression in tumor tissue of BALB/cAnNCrl mouse xenografted with human HCT116 cells at 15 to 30 mg/kg, po administered on day 1 to day 19 measured on day 19 by immunohistochemical analysis; type: functional, organism-based
Procedure, shortened: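 HCT-116 xenograft mice were dosed orally at 15 or 30 mg/kg, or 30 mg/kg for reference agents, for 19 days, with vehicle or saline controls. Tumor sections were stained for Ki-67, c-Myc, Ac-H3, BRD4, LC3-II, LIFR and p-STAT3 by immunohistochemistry, and TUNEL staining was used as the apoptosis marker.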

IC50 (Histone deacetylase 5): > 10000 nM
IC50 [5]: 73 nM
IC50 [6]: > 20000 nM
IC50 (Histone deacetylase 2): 58 nM
IC50 [12]: 2050 nM
inhibition [13]: Active
Compound: Cc1cc(-c2nc3sc4c(c3c(=O)[nH]2)CCN(C)C4)cc(C)c1OCCCCCC(=O)NO
Activity (HCT-116 [1]): Active
inhibition (Homo sapiens [2]): Active
Activity (HCT-116 [3]): inactive
inhibition (Homo sapiens [4]): Active
Activity (HCT-116 [7]): 9.54%
Activity (HCT-116 [8]): 35.8%
AUC(0-inf) [9]: 156 µg·h/mL
inhibition (HCT-116 [10]): Active
Activity [11]: Non-Toxic
Activity (Mus musculus): inactive
